The record followed here is ChEMBL document CHEMBL1157340, “Highly substituted terphenyls as inhibitors of parasite cGMP-dependent protein kinase activity” (J Nat Prod, 2006).

Experiment [1] has as its target cGMP-dependent protein kinase (Eimeria tenella). As to the kind of experiment: Inhibition of Eimeria tenella cGMP-dependent protein kinase assessed as inhibition of transfer of phosphate group by radiometric assay.
The subject of another experiment is Toxoplasma gondii. As to the kind of experiment: Antiparasitic activity against Toxoplasma gondii in human foreskin fibroblast by beta-galactosidase assay. In kind it is functional, organism-based. An outline of the steps: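 Human foreskin fibroblasts grown to confluence, then infected with T. gondii strain stably expressing bacterial β-galactosidase; parasite growth allowed 5 days with test samples present. Chlorophenol red-β-D-galactopyranoside added, further 2–4 h incubation, absorbance read at 570 nm as measure of parasite viability. IC50 reported.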

What is called IC50 is the concentration at which inhibition is half-maximal.

Consider `CN1CCC(c2cc(-c3ccncc3)c(-c3ccc(F)cc3)[nH]2)CC1`, for which the IC50 in experiment [1] was under 0.001 µM; in the experiment on Toxoplasma gondii, 0.21 µM.

Turning to `COc1c(O)c(-c2ccccc2)cc(O)c1-c1ccccc1O`, the IC50 in experiment [1] is 5.2 µM; in the experiment on Toxoplasma gondii, 10.4 µM.

As for `COc1c(O)c(-c2ccccc2)cc(O)c1-c1cc(O)ccc1O`, the results for the IC50 (in experiment [1]; with Toxoplasma gondii) were 5.8 µM and 9.5 µM, respectively.

As to `COc1cc(-c2ccccc2)c(O)c(O)c1-c1ccccc1` [TERFEROL], the IC50 in experiment [1] was determined as 3.9 µM; in the experiment on Toxoplasma gondii, 26.8 µM.
